Experiments:
[1] = Hydrolysis were done at 25 degree C in 0.05 M phosphate buffer (pH 7.4); type: ADME
How it was run: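 Model pyridinium salts were hydrolysed to pyridones at 25 °C in 0.05 M phosphate buffer, pH 7.4. Decay of the pyridinium UV absorption maximum was monitored over time, giving pseudo-first-order k_obs and half-life.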

[2] = Half life of the compound; type: ADME
P388 [3] = assay: In vivo activity against P388 Lymphocytic Leukemia in CD2F1 mice at the dose of 50 mg/kg, activity expressed as % T/C; type: functional, Mus musculus
How it was run: (§1)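 CD2F1 mice were inoculated with ascitic fluid holding ca. 10^6 P388 cells. Drug was given daily from 24 h after inoculation, from solutions or suspensions made fresh each day, some as a saline suspension. TDS is survivors/initial animals on day 5. BWD is body weight on day 5 minus day 1. %T/C compares median survival of treated and control mice.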

P388 [4] = assay: In vivo activity against P388 Lymphocytic Leukemia in CD2F1 mice at the dose of 200 mg/kg, activity expressed as TDS; 4/4; type: functional, Mus musculus; how it was run: as §1
P388 [5] = assay: In vivo activity against P388 Lymphocytic Leukemia in CD2F1 mice at the dose of 25 mg/kg, activity expressed as TDS; 4/4; type: functional, Mus musculus; how it was run: as §1
P388 [6] = assay: In vivo activity against P388 Lymphocytic Leukemia in CD2F1 mice at the dose of 50 mg/kg, activity expressed as TDS; 4/4; type: functional, Mus musculus; how it was run: as §1
P388 [7] = assay: In vivo body weight difference was determined in P388 Lymphocytic Leukemia in CD2F1 mice at the dose of 100 mg/kg; type: functional, Mus musculus
P388 [8] = assay: In vivo body weight difference was determined in P388 Lymphocytic Leukemia in CD2F1 mice at the dose of 200 mg/kg; type: functional, Mus musculus
P388 [9] = assay: In vivo body weight difference was determined in P388 Lymphocytic Leukemia in CD2F1 mice at the dose of 25 mg/kg; type: functional, Mus musculus
P388 [10] = assay: In vivo body weight difference was determined in P388 Lymphocytic Leukemia in CD2F1 mice at the dose of 50 mg/kg; type: functional, Mus musculus
P388 [11] = assay: In vivo activity against P388 Lymphocytic Leukemia in CD2F1 mice at the dose of 200 mg/kg, activity expressed as % T/C; type: functional, Mus musculus; how it was run: as §1
P388 [12] = assay: In vivo activity against P388 Lymphocytic Leukemia in CD2F1 mice at the dose of 25 mg/kg, activity expressed as % T/C; type: functional, Mus musculus; how it was run: as §1
P388 [13] = assay: In vivo activity against P388 Lymphocytic Leukemia in CD2F1 mice at the dose of 100 mg/kg, activity expressed as TDS; 4/4; type: functional, Mus musculus; how it was run: as §1
P388 [14] = assay: In vivo activity against P388 Lymphocytic Leukemia in CD2F1 mice at the dose of 100 mg/kg, activity expressed as % T/C; type: functional, Mus musculus; how it was run: as §1
MX1 [15] = assay: In vivo body weight difference was determined in murine MX-1 tumor system at the dose of 90 mg/kg; type: functional, Mus musculus
MX1 [16] = assay: In vivo activity against murine MX-1 tumor system at the dose of 90mg/kg, activity expressed as %T/C.; type: functional, Mus musculus
MX1 [17] = assay: In vivo activity against murine MX-1 tumor system at the dose of 180 mg/kg, activity expressed as TDS; 0/6; type: functional, Mus musculus
L1210 [18] = assay: In vivo activity against murine L1210 tumor system at the dose of 50 mg/kg, activity expressed as KE; type: functional, Mus musculus
How it was run: (§2)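 L1210 lymphocytic leukemia: ascitic fluid with ca. 10^6 cells injected ip into CD2F1 mice. Dosing started 24 h after inoculation and was repeated daily for five doses in total, from solutions or suspensions made fresh each day. Toxicity day survivors were scored on day 5. Body weight difference is day 5 minus day 1. %T/C is based on median survival time versus controls.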

MX1 [19] = assay: In vivo activity against murine MX-1 tumor system at the dose of 90 mg/kg, activity expressed as TDS; 6/6; type: functional, Mus musculus
[20] = In vivo activity against murine M5076 tumor system at the dose of 90 mg/kg, activity expressed as KE; type: functional, Mus musculus
[21] = In vivo activity against murine M5076 tumor system at the dose of 90 mg/kg, activity expressed as %T/C.; type: functional, Mus musculus
[22] = In vivo activity against murine M5076 tumor system at the dose of mg/kg, activity expressed as %T/C.; type: functional, Mus musculus
[23] = In vivo activity against murine M5076 tumor system at the dose of 180 mg/kg, activity expressed as TDS; 3/10; type: functional, Mus musculus
How it was run: (§3)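 M5076: ascitic fluid with ca. 10^6 cells inoculated ip into CD2F1 mice. Dosing started 24 h after inoculation and was then given every 4 days for four doses in total, from solutions or suspensions made fresh each day. Toxicity day survivors were scored on day 5. Body weight difference is day 14 minus day 1. %T/C is based on median survival time versus controls.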

[24] = In vivo activity against murine M5076 tumor system at the dose of 45 mg/kg, activity expressed as TDS; 10/10; type: functional, Mus musculus
[25] = In vivo activity against murine M5076 tumor system at the dose of 90 mg/kg, activity expressed as TDS; 10/10; type: functional, Mus musculus
L1210 [26] = assay: In vivo activity against murine L1210 tumor system at the dose of 25 mg/kg, activity expressed as %T/C.; type: functional, Mus musculus; how it was run: as §2
L1210 [27] = assay: In vivo activity against murine L1210 tumor system at the dose of 50 mg/kg, activity expressed as %T/C.; type: functional, Mus musculus; how it was run: as §2
L1210 [28] = assay: In vivo activity against murine L1210 tumor system at the dose of 100 mg/kg, activity expressed as TDS; 0/6; type: functional, Mus musculus; how it was run: as §2
L1210 [29] = assay: In vivo activity against murine L1210 tumor system at the dose of 25 mg/kg, activity expressed as TDS; 6/6; type: functional, Mus musculus; how it was run: as §2
L1210 [30] = assay: In vivo body weight difference was determined in murine L1210 tumor system at the dose of 25 mg/kg; type: functional, Mus musculus
L1210 [31] = assay: In vivo body weight difference was determined in murine L1210 tumor system at the dose of 50 mg/kg; type: functional, Mus musculus
L1210 [32] = assay: In vivo activity against murine L1210 tumor system at the dose of 25 mg/kg, activity expressed as KE; type: functional, Mus musculus; how it was run: as §2
L1210 [33] = assay: In vivo activity against murine L1210 tumor system at the dose of 50 mg/kg, activity expressed as TDS; 6/6; type: functional, Mus musculus; how it was run: as §2
[34] = In vivo body weight difference was determined in murine M5076 tumor system at the dose of 180 mg/kg; type: functional, Mus musculus
[35] = In vivo body weight difference was determined in murine M5076 tumor system at the dose of 45 mg/kg; type: functional, Mus musculus
[36] = In vivo body weight difference was determined in murine M5076 tumor system at the dose of 90 mg/kg; type: functional, Mus musculus
[37] = In vivo activity against murine M5076 tumor system at the dose of 45 mg/kg, activity expressed as KE; type: functional, Mus musculus; how it was run: as §3
P388 [38] = assay: In vivo body weight difference was determined against P388 Lymphocytic Leukemia in CD2F1 mice at the dose of 100 mg/kg; type: functional, Mus musculus
P388 [39] = assay: In vivo activity against P388 Lymphocytic Leukemia in CD2F1 mice at the dose of 12.5 mg/kg, activity expressed as TDS; 6/6; type: functional, Mus musculus; how it was run: as §1
P388 [40] = assay: In vivo activity against P388 Lymphocytic Leukemia in CD2F1 mice at the dose of 200 mg/kg, activity expressed as TDS; 6/6; type: functional, Mus musculus; how it was run: as §1
P388 [41] = assay: In vivo activity against P388 Lymphocytic Leukemia in CD2F1 mice at the dose of 25 mg/kg, activity expressed as TDS; 6/6; type: functional, Mus musculus; how it was run: as §1
P388 [42] = assay: In vivo activity against P388 Lymphocytic Leukemia in CD2F1 mice at the dose of 400 mg/kg, activity expressed as TDS; 0/6; type: functional, Mus musculus; how it was run: as §1
P388 [43] = assay: In vivo activity against P388 Lymphocytic Leukemia in CD2F1 mice at the dose of 50 mg/kg, activity expressed as TDS; 6/6; type: functional, Mus musculus; how it was run: as §1
P388 [44] = assay: In vivo body weight difference was determined against P388 Lymphocytic Leukemia in CD2F1 mice at the dose of 12.5 mg/kg; type: functional, Mus musculus
P388 [45] = assay: In vivo body weight difference was determined against P388 Lymphocytic Leukemia in CD2F1 mice at the dose of 200 mg/kg; type: functional, Mus musculus
P388 [46] = assay: In vivo body weight difference was determined against P388 Lymphocytic Leukemia in CD2F1 mice at the dose of 25 mg/kg; type: functional, Mus musculus
P388 [47] = assay: In vivo body weight difference was determined against P388 Lymphocytic Leukemia in CD2F1 mice at the dose of 50 mg/kg; type: functional, Mus musculus
P388 [48] = assay: In vivo activity against P388 Lymphocytic Leukemia in CD2F1 mice at the dose of 100 mg/kg, activity expressed as KE; type: functional, Mus musculus
P388 [49] = assay: In vivo activity against P388 Lymphocytic Leukemia in CD2F1 mice at the dose of 12.5 mg/kg, activity expressed as KE; type: functional, Mus musculus
P388 [50] = assay: In vivo activity against P388 Lymphocytic Leukemia in CD2F1 mice at the dose of 25 mg/kg, activity expressed as KE; type: functional, Mus musculus
P388 [51] = assay: In vivo activity against P388 Lymphocytic Leukemia in CD2F1 mice at the dose of 50 mg/kg, activity expressed as KE; type: functional, Mus musculus
P388 [52] = assay: In vivo activity against P388 Lymphocytic Leukemia in CD2F1 mice at the dose of 12.5 mg/kg, activity expressed as % T/C; type: functional, Mus musculus; how it was run: as §1
P388 [53] = assay: In vivo activity against P388 Lymphocytic Leukemia in CD2F1 mice at the dose of 100 mg/kg, activity expressed as TDS; 6/6; type: functional, Mus musculus; how it was run: as §1

## CCOC(=O)c1cc(Cl)[n+](C)c(Cl)c1.CS(=O)(=O)[O-]
[1]
  K obs: 0.114 min⁻¹
[2]
  half-life: 2.1 h

## Cc1ccc(F)[n+](C)c1.O=S(=O)([O-])C(F)(F)F
[1]
  K obs: 0.0605 min⁻¹
[2]
  half-life: 0.19 h

## CC(C)NC(=O)OCc1c(COC(=O)NC(C)C)c(-c2cc(Br)c(Cl)[n+](C)c2)n2c1CCC2.[I-]
P388 [3]
  T/C: 118%
P388 [4]
  TDS: 4
P388 [5]
  TDS: 4
P388 [6]
  TDS: 4
P388 [7]
  BWD: -1 g
P388 [8]
  BWD: -0.7 g
P388 [9]
  BWD: -0.6 g
P388 [10]
  BWD: -0.4 g
P388 [11]
  T/C: 105%
P388 [12]
  T/C: 124%
P388 [13]
  TDS: 4
P388 [14]
  T/C: 122%

## CCOC(=O)c1cc[n+](C)c(Br)c1.O=S(=O)([O-])C(F)(F)F
[1]
  K obs: 0.0002 min⁻¹
[2]
  half-life: 57.7 h

## CC(C)NC(=O)OCc1c(COC(=O)NC(C)C)c(-c2ccc(F)[n+](C)c2)n2c1CCC2.[I-]
MX1 [15]
  BWD: 0.5 g
MX1 [16]
  T/C: 18%
MX1 [17]
  TDS: 0
L1210 [18]
  KE: -2.03
MX1 [19]
  TDS: 6
[20]
  KE: -1.4
[21]
  T/C: 125%
[22]
  T/C: 115%
[23]
  TDS: 3
[24]
  TDS: 10
[25]
  TDS: 10
L1210 [26]
  T/C: 119%
L1210 [27]
  T/C: 123%
L1210 [28]
  TDS: 0
L1210 [29]
  TDS: 6
L1210 [30]
  BWD: -0.7 g
L1210 [31]
  BWD: -0.7 g
L1210 [32]
  KE: -2.09
L1210 [33]
  TDS: 6
[34]
  BWD: -1.4 g
[35]
  BWD: -0.5 g
[36]
  BWD: -1.8 g
[37]
  KE: -1.79
P388 [38]
  BWD: 0.1 g
P388 [3]
  T/C: 141%
P388 [39]
  TDS: 6
P388 [40]
  TDS: 2
P388 [41]
  TDS: 6
P388 [42]
  TDS: 0
P388 [43]
  TDS: 6
P388 [44]
  BWD: 1.2 g
P388 [45]
  BWD: -0.1 g
P388 [46]
  BWD: -0.1 g
P388 [47]
  BWD: 0.6 g
P388 [48]
  KE: 1.54
P388 [49]
  KE: -1.42
P388 [50]
  KE: 0.06
P388 [51]
  KE: 0.32
P388 [52]
  T/C: 112%
P388 [12]
  T/C: 137%
P388 [53]
  TDS: 6
P388 [14]
  T/C: 158%

## Cc1cc(Cl)c(Cl)[n+](C)c1.O=S(=O)([O-])C(F)(F)F
[1]
  K obs: 0.000917 min⁻¹
[2]
  half-life: 12.6 h
